Columns and labels:
[1] = tested on: Mycobacterium tuberculosis; assay: Inhibition of Bio-A overexpressed in Mycobacterium tuberculosis in presence of anhydrotetracycline after 9 days
How it was run: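 BioA-overexpressing or BioA-underexpressing Mtb strains were pregrown in Sauton's with 1 μM biotin, washed twice, and seeded at OD580 0.03 in biotin-free medium with 200 ng/mL anhydrotetracycline to set BioA expression. Compounds were tested at 0.2–50 μM final at 37 °C. OD580 was read after 9 days. MIC is the concentration giving 50% inhibition. Triplicate, two biological replicates.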

[2] = Binding affinity to N-terminally His-tagged Mycobacterium tuberculosis BioA overexpressed in Escherichia coli by ITC method
How it was run: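 BioA loaded with PLP by adding 1 mM PLP after size exclusion, then buffer-exchanged into 25 mM HEPES pH 7.5, 50 mM NaCl. Titrated at 25 °C: 10 μM BioA, ligand 100 μM with DMSO matched, 2 μL injections 150 s apart, 750 rpm. First injection discarded; dilution heats corrected; curve fit gives KA, KD = 1/KA. Triplicate, mean ± standard error.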

Q: What does the source list for `CN1Cc2cc(N3CCN(C(=O)c4cccc(Cl)c4)CC3)ccc2C1=O`?
A: MIC50 [1]: > 50 µM; Kd [2]: 866 nM

Q: For `CC(=O)c1cccc(N2CCN(C(=O)c3cccc(Cl)c3)CC2)c1`, which MIC50 [1] is on record?
A: > 50 µM

Q: With `CC(=O)c1ccc(-c2cn(Cc3cccc(Cl)c3)nn2)s1` as the molecule, how does the MIC50 [1] read?
A: > 50 µM

Q: With `CC(=O)c1ccc(N2CCN(C(=O)c3cscn3)CC2)cc1` as the molecule, how does the MIC50 [1] read?
A: > 50 µM

Q: Which MIC50 [1] does the source give for `CCCCCC(=O)N1CCN(c2ccc(C(C)=O)cc2)CC1` here?
A: 47.6 µM

Q: With `CC(=O)c1ccc(N2CCN(C(=O)c3cc(Cl)cc(Cl)c3)CC2)cc1` as the molecule, how does the MIC50 [1] read?
A: > 50 µM

Q: With `CCCC(=O)N1CCN(c2ccc(C(C)=O)cc2)CC1` as the molecule, how does the MIC50 [1] read?
A: > 50 µM

Q: Which MIC50 [1] does the source give for `O=C(c1cccc(Cl)c1)N1CCN(c2ccc([N+](=O)[O-])cc2)CC1` here?
A: 20.9 µM

Q: Which MIC50 [1] does the source give for `COC(=O)c1ccc(N2CCN(C(=O)c3cccc(Cl)c3)CC2)cc1` here?
A: > 50 µM

Q: For `CCC(=O)N1CCN(c2ccc(C(C)=O)cc2)CC1`, which MIC50 [1] is on record?
A: > 50 µM

Q: With `CC(=O)c1ccc(N2CCN(C(=O)c3cncc(Cl)c3)CC2)cc1` as the molecule, how does the MIC50 [1] read?
A: > 50 µM

Q: With `CC(=O)c1ccc(N2CCN(C(=O)c3ccc4c(c3)OCCO4)CC2)cc1` as the molecule, how does the MIC50 [1] read?
A: > 50 µM

Q: For `COc1ccc(-c2ccc(N3CCN(C(=O)c4cccc(Cl)c4)CC3)cc2)nc1`, which MIC50 [1] is on record?
A: > 50 µM

Q: Which MIC50 [1] does the source give for `C/C(=N\O)c1ccc(N2CCN(C(=O)c3cccc(Cl)c3)CC2)cc1` here?
A: > 50 µM

Q: With `CC(=O)c1ccc(N2CCN(C(=O)c3cnn(C)c3)CC2)cc1` as the molecule, how does the MIC50 [1] read?
A: > 50 µM

Q: With `CC(=O)c1ccc(N2CCN(C(=O)c3ccc(Cl)c(Cl)c3)CC2)cc1` as the molecule, how does the MIC50 [1] read?
A: 17.7 µM

Q: With `CC(=O)c1ccc(-c2cn(Cc3cccc(Cl)c3)nn2)cc1` as the molecule, how does the MIC50 [1] read?
A: > 50 µM

Q: With `CC(=O)c1ccc(N2CCN(C(=O)c3cccc(Cl)c3)CC2)s1` as the molecule, how does the MIC50 [1] read?
A: 7.6 µM

Q: What about the Kd [2] of the same molecule?
A: 322 nM

Q: With `CC(=O)c1ccc(N2CCN(C(=O)c3cccc(Cl)c3)CC2)cc1` as the molecule, how does the MIC50 [1] read?
A: 7.5 µM

Q: And the Kd [2]?
A: 157 nM

Q: For `CC(=O)c1ccc(N2CCC(C(=O)c3cccc(Cl)c3)CC2)cc1`, which MIC50 [1] is on record?
A: 9.2 µM

Q: For `O=C(c1cccc(Cl)c1)N1CCN(c2ccc3c(c2)COC3)CC1`, which MIC50 [1] is on record?
A: > 50 µM

Q: Which MIC50 [1] does the source give for `O=C1CCc2cc(N3CCN(C(=O)c4ccc5c(c4)OCO5)CC3)ccc21` here?
A: 2.8 µM

Q: And the Kd [2]?
A: 74 nM

Q: Which MIC50 [1] does the source give for `Cc1noc(-c2ccc(N3CCN(C(=O)c4cccc(Cl)c4)CC3)cc2)n1` here?
A: > 50 µM

Q: Which MIC50 [1] does the source give for `O=C(c1cccc(Cl)c1)N1CCN(c2ccc(-c3ccccn3)cc2)CC1` here?
A: > 50 µM

Q: For `COc1cc(Cl)cc(C(=O)N2CCN(c3ccc(C(C)=O)cc3)CC2)c1`, which MIC50 [1] is on record?
A: > 50 µM

Q: For `O=C(c1cccc(Cl)c1)N1CCN(c2ccc(-c3ccno3)cc2)CC1`, which MIC50 [1] is on record?
A: 38.9 µM

Q: With `CC(=O)c1ccc(N2CCN(C(=O)c3cccnc3)CC2)cc1` as the molecule, how does the MIC50 [1] read?
A: > 50 µM

Q: Which results are given for `O=C1OCc2cc(N3CCN(C(=O)c4cccc(Cl)c4)CC3)ccc21`?
A: MIC50 [1]: > 50 µM; Kd [2]: 685 nM

Q: What does the source list for `O=C1CCc2cc(N3CCN(C(=O)c4cccc(Cl)c4)CC3)ccc21`?
A: MIC50 [1]: 8.1 µM; Kd [2]: 132 nM

Q: With `CC(=O)c1ccc(N2CCC(C(=O)c3ccc4c(c3)OCO4)CC2)cc1` as the molecule, how does the MIC50 [1] read?
A: > 50 µM

Q: For `Cn1nnnc1-c1ccc(N2CCN(C(=O)c3cccc(Cl)c3)CC2)cc1`, which MIC50 [1] is on record?
A: > 50 µM

Q: With `CC(=O)c1ccc(N2CCN(C(=O)c3ccc4c(c3)OCCCO4)CC2)cc1` as the molecule, how does the MIC50 [1] read?
A: > 50 µM

Q: With `CC(=O)c1ccc(N2CCN(C(=O)c3ccc4c(c3)OCO4)CC2)cc1` as the molecule, how does the MIC50 [1] read?
A: 31.1 µM

Q: What about the MIC90 [1] of the same molecule?
A: > 50 µM

Q: And the Kd [2]?
A: 108 nM

Q: With `N#Cc1ccc(N2CCN(C(=O)c3cccc(Cl)c3)CC2)cc1` as the molecule, how does the MIC50 [1] read?
A: 45.9 µM

Q: With `CC(=O)c1ccc(N2CCN(C(=O)CC(C)C)CC2)cc1` as the molecule, how does the MIC50 [1] read?
A: > 50 µM

Reference: ChEMBL document CHEMBL4011626, “Structure-Based Optimization of Pyridoxal 5'-Phosphate-Dependent Transaminase Enzyme (BioA) Inhibitors that Target Biotin Biosynthesis in Mycobacterium tuberculosis” (J Med Chem, 2017)
